Assay outcomes from PubChem BioAssay.
Beta2AR agonist = activates human beta-2 adrenergic receptor causing internalization. Am2.2-beta2AR cells, FAP receptor internalization, flow cytometry. response, % (concentration not given with the values). actives 0.43% (n = 340,000). AID 504454;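 active means response above a set limit, near 3 SD of response in nonfluorescent compounds, cut at about 42% in these data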
CHOP UPR activ = activators of apoptotic arm of unfolded protein response (CHOP); CHO-CHOP luciferase reporter, UPR activation, luminescence; percent of tunicamycin response over DMSO baseline; activation, % at 10 µM; actives 0.34% (n = 330,000); AID 449763;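 active means at 10 µM dose, activation of 40% or more, normalized to positive control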;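 further: 100% = tunicamycin at 10 µg/mL and 0% = DMSO alone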
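assay system = CHO CHOP reporter cells | amount = 500 CHO-CHOP cells per well | buffer or medium = F12 with 10% FBS | incubation = 16-18 h cell attachment, then 6 h compound exposure, 37 °C | detection = luminescence read with Steady-Glo | read-out = percent activation relative to tunicamycin control | controls = tunicamycin high control, DMSO low control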
UPR XBP1 act = activators of adaptive arm of unfolded protein response (XBP1). CHO-XBP1 luciferase reporter, IRE1-XBP1 UPR activation, luminescence; percent of tunicamycin response, DMSO as zero. activation, % at 20 µM. actives 0.33% (n = 330,000);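 active means versus positive control, 20 µM dose yields 30% or more activation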;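 further: 100% = tunicamycin at 10 µg/mL and 0% = DMSO only wells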
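assay system = CHO-XBP1 luciferase reporter cells | amount = 1000 cells/well | buffer or medium = F12 plus 10% FBS | compound dosing = single point, 20 µM final compound, 1% DMSO | incubation = 16-18 h cell attachment at 37 °C, then 6 h compound exposure | detection = Steady-Glo luminescence read | controls = tunicamycin 10 µg/mL and vehicle-only wells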
VLA-4 inh = inhibition in a human VLA-4 binding assay. VLA-4 expressing cells, ligand binding flow cytometry. inhibition, % (about 7 µM as worked out from the volumes in the protocol). actives 0.2% (n = 330,000). AID 2557; in the data active means inhibition above about 50%
Target sequence (P13612 whole entry, looked up): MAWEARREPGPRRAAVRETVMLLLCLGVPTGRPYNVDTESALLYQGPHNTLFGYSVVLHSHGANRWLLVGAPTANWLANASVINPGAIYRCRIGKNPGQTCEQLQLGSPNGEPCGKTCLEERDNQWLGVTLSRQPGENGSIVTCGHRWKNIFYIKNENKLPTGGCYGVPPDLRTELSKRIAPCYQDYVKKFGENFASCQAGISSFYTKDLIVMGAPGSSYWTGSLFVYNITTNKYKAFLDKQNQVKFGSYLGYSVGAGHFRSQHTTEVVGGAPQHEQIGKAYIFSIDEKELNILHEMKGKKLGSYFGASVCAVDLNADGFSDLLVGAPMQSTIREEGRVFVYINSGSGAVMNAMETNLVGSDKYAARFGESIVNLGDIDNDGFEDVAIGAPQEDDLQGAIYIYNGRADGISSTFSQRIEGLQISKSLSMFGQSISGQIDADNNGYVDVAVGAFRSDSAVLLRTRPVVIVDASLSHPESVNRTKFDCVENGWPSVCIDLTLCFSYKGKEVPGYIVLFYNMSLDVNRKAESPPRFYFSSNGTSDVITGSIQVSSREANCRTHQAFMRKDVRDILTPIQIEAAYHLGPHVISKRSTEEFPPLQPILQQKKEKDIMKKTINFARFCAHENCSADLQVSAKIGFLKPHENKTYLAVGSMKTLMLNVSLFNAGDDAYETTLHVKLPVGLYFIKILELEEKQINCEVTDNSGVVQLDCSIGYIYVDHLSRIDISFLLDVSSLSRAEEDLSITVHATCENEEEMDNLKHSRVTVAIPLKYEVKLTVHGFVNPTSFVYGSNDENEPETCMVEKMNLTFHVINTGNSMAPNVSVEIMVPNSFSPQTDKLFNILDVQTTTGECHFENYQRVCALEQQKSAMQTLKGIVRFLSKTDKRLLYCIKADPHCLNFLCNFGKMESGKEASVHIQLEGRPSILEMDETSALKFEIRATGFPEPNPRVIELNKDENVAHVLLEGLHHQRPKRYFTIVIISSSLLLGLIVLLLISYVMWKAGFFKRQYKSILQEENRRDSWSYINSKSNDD
CHOP inh = CHOP inhibition in unfolded protein response; actives 3.8% (n = 220,000); AID 2732; inhibition, % at 10 µM; CHO-K1 CHOP-promoter luciferase, tunicamycin-induced, 15-18 h;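 active means compounds that reduced the stress-induced luciferase reporter signal by more than about 70% of percent inhibition, limit read from the data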;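 further: 0% = tunicamycin plus vehicle and 100% = wells without tunicamycin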
Numbers without * were called inactive; / = not tested or not shown. Many of the other results were omitted from the sample, so hits are more common in it than they were.

SMILES	Beta2AR agonist	CHOP UPR activ	UPR XBP1 act	VLA-4 inh	CHOP inh
CN1OC(COC(=O)c2ccc(Cl)cc2Cl)CC1c1ccccc1 (stereo unspecified)	-2.1	10.8	1.0	3.4	60.2
O=C(CCNS(=O)(=O)c1cccc2nonc12)Nc1ccc(Cl)cc1	-11.4	0.7	-3.9	0.2	/
O=C(NCc1ccccc1)N1CCN(c2ccc(Cl)c(Cl)c2)CC1	3.3	-0.7	3.5	8.3	76.0*
COc1ccc(N2CCN(S(=O)(=O)c3ccc4c(c3)CCCC4)CC2)c([N+](=O)[O-])c1	-0.8	5.6	-4.4	10.2	71.4*
COc1cc(Cn2c(=O)c3c(OC)c(C)cnc3n(C)c2=O)cc(OC)c1	-1.3	-1.3	0.7	2.1	/
CC(C)c1ccc(CNC(=O)C(=O)Nc2nccs2)cc1	-4.3	-0.8	-1.0	4.0	2.6
Cc1ccc(-c2cc(C(F)F)nc(NCC3CCCO3)n2)cc1 (stereo unspecified)	-3.8	1.0	10.7	3.9	85.7*
CCOC(=O)Cc1csc(NC(=O)CSc2nc(=O)[nH]c3c2CCC3)n1	-4.8	2.6	2.1	-1.6	/
COCCN(C(=O)c1ccc(OCC(C)C)cc1)c1c(N)n(Cc2ccccc2)c(=O)[nH]c1=O	-14.7	0.7	-3.7	-1.4	/
Cc1nn(CC(=O)NCCN2CCOCC2)c(=O)c2cc3sccc3n12	-6.1	-0.8	-3.9	1.4	/
CCN(CC)CC(=O)Nc1sc(C)cc1C(=O)c1ccccc1	-1.8	-1.0	-1.8	-12.2	/
CCc1noc(C)c1C(=O)N1CC(C)SC1=Nc1ccc(Cl)cc1 (stereo unspecified)	-3.4	-1.6	0.2	38.5	/
Cc1csc(CN(C)C(=O)CC2C(=O)NCCN2Cc2ccc(F)c(F)c2)n1 (stereo unspecified)	-6.8	-0.5	-2.0	2.2	/
COc1cc(/C=C2\SC(=S)N(c3cccnc3)C2=O)ccc1O	10.4	1.0	-1.1	-16.1	90.3*
Cc1ccn2c(C(=O)CSc3ccccc3Cl)c(C)nc2c1	-6.6	4.0	4.0	-3.2	72.7*
CCCCNC(=O)C(=O)N/N=C/c1ccc(OCC(=O)Nc2cccc(OC)c2)c(OC)c1	3.1	2.1	-1.0	-1.1	99.0*
CC1CCN(c2ccc([N+](=O)[O-])cc2C(=O)O)CC1	1.1	-1.2	-0.8	6.7	-12.8
O=C1/C(=C/c2ccccc2)CCCc2ccccc21	3.2	2.7	2.2	-2.6	89.2*
C/C(=N\NC(=O)Cc1c[nH]c2ccccc12)c1ccc2ccccc2c1	16.0	0.0	-1.7	2.5	81.3*
N#Cc1ncc(Cc2ccccc2)nc1C#N	12.6	60.0*	1.7	-15.6	/
O=C(NCCc1ccccc1)Nc1cccc(Cl)c1	1.1	1.1	-1.3	0.0	31.1
CCN1C(=O)C(CC(=O)Nc2ccc(F)cc2)N(CCCN2CCN(c3ccc(F)cc3)CC2)C1=S (stereo unspecified)	7.5	-2.3	-2.3	7.2	95.4*
COc1ccccc1C(=O)Oc1ccc(C(C)(C)C)cc1	24.4	3.6	0.0	3.1	74.9*
O=C(c1cc(COc2ccccc2)on1)N1CCCC(CN2CCOCC2)C1 (stereo unspecified)	-14.8	5.5	2.0	9.6	/
COc1ccc(C2=CC3=C(Br)C(=O)C(C)(O)C(=O)C3=CO2)cc1 (stereo unspecified)	-4.3	2.5	-2.0	27.8	95.1*
SMILES	Beta2AR agonist	CHOP UPR activ	UPR XBP1 act	VLA-4 inh	CHOP inh
O=C(COc1ccc(Cl)cc1Cl)NCCCCc1ccccc1	9.2	2.8	-1.0	7.5	84.8*
Cc1[nH]n(-c2ncc(-c3ccc(Cl)cc3)s2)c(=O)c1C(c1ccc(Cl)cc1)C(C#N)C#N (stereo unspecified)	16.8	4.4	0.7	14.5	-2.7
COc1ccc2nc(NC(=O)C3CCCN(S(=O)(=O)c4c(C)noc4C)C3)sc2c1 (stereo unspecified)	6.2	1.2	-3.7	18.0	75.5*
Cc1ccc(N=Nc2c(N)[nH]n3c(=O)cc(-c4ccccc4)nc23)cc1	10.3	1.2	1.7	1.1	75.4*
Cc1nc(Nc2ccccc2)[nH]c(=O)c1CCC(C)C	-3.0	0.3	0.9	2.8	89.1*
COc1cccc(Nc2ncccc2C(=O)Nc2ccccc2)c1	-7.5	-0.5	-2.4	-27.4	85.0*
O=C(CSc1nnc(COc2ccc(Cl)cc2)o1)OC1CCCCC1	-0.8	-0.7	-0.8	-6.1	74.4*
CN(C)CCCN(C(=O)c1ccc(S(=O)(=O)N(C)C2CCCCC2)cc1)c1nc2ccc(F)cc2s1	17.3	1.5	2.2	-2.9	/
COc1ccc2[nH]c3c(=O)n(CCc4ccccc4)cnc3c2c1	-1.9	-0.2	0.8	-6.5	4.9
CC(C)CN(C(=O)Cn1c(Cl)nc2c1c(=O)n(C)c(=O)n2C)C1CCS(=O)(=O)C1 (stereo unspecified)	-6.1	3.2	-2.7	-1.1	/
CSCCC(NC(=O)C12CC3CC(CC(C3)C1)C2)C(=O)OCC(=O)c1ccc(Cl)cc1 (stereo unspecified)	7.5	-1.8	2.3	-3.1	74.8*
CCOC(=O)C1CCCN(c2nc3ccccc3nc2C(C#N)C(=O)NCc2ccccc2)C1 (stereo unspecified)	0.8	-1.5	-3.8	-37.7	74.5*
CC(C)C(NC(=O)c1ccc(F)cc1)C(=O)N1CCOCC1 (stereo unspecified)	-9.8	-1.3	0.2	0.0	/
Cc1ccc(C(=O)Nc2cccc(C(F)(F)F)c2)cc1NC(=O)c1cnnc2ccccc12	5.8	1.8	-3.7	-2.9	89.2*
O=C(CCS(=O)(=O)c1ccccc1)NC12CC3CC(CC(C3)C1)C2	1.5	3.2	-0.7	10.2	74.5*
COC(=O)c1ccc(N=NNc2cccc(Br)c2)cc1	7.5	/	/	-129.5	90.9*
N#Cc1c(-c2ccc(Cl)cc2)ccn2nc(CCC(=O)O)nc12	6.8	-0.8	-1.9	-2.9	-4.7
CCCNS(=O)(=O)c1ccc(OCC(=O)Nc2ccc3c(c2)OCCO3)c(C)c1	8.1	-0.7	-2.0	6.7	/
CC(C)(C)c1ccc(Oc2ccc(NC(=O)C3CC=CCC3C(=O)O)cc2)cc1 (stereo unspecified)	1.7	-0.6	-3.4	-13.3	23.9
COc1ccc2cc3cc(C(=O)N4CCN(c5ccccn5)CC4)oc3nc2c1	-0.8	-1.0	-1.2	3.3	/
COc1ccc(C=NNC(=S)Nc2ccc(F)cc2)cc1OC	-2.8	/	/	/	/
N#C/C(=C\c1cccs1)C(=O)c1ccccc1Cl	54.4*	3.8	-0.7	13.3	-31.4
Cc1ccc(NC(=O)C(OC(=O)c2ccccc2Cl)c2ccccc2)cc1Cl (stereo unspecified)	-6.5	0.5	-3.8	9.0	10.6
Cc1oc2c(c1C(=O)Nc1cccc3ccccc13)CCCC2	-25.4	2.0	-1.2	6.0	11.7
